# Laboratory results: ChEMBL document CHEMBL1132240, “Design and synthesis of modified quinolones as antitumoral acridones” (J Med Chem, 1999)
# Legend:
# P388 [1] = assay: Cytotoxic activity Murine Lymphocytic Leukemia P388 Concentration of agent required to reduce cell viability by 90%; format: functional; details: Mus musculus
# In short: (§1)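 Modified MTT assay. Cells seeded per well with graded drug: CHO 2.5 × 10^3, B16 5 × 10^3, P388 and LLC 10^4, HL-60 and LoVo 5 × 10^4. After 68 h, MTT (2.5 mg/mL) added for 4 h at 37 °C. Formazan dissolved in DMSO and A550 read. Inhibition taken as fractional A550 decrease vs control. IC50/IC90 from Chou's median-effect equation.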
# CHO [2] = assay: Cytotoxic activity against solid tumor, CHO (Chinese hamster ovaric carcinoma) Concentration of agent required to reduce cell viability by 90%; format: functional; details: Cricetulus griseus; in short: as §1
# [3] = Ratio of antilog(mean log IC50 in bone marrow sample) and antolog(mean log IC50) in HL-60); format: functional
# In short: (§2)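 Second-stage assay on HL-60 (5 × 10^4/well) and soybean-agglutinin-negative mononuclear marrow cells (5 × 10^5/well) from six healthy donors. Four wells per concentration, 48 h at 37 °C, then [125I]iododeoxyuridine plus fluorodeoxyuridine for 18 h. Inhibition from fractional uptake decrease; IC50/IC90 by median-effect equation. Ranges are antilog(mean log ± 2SD); ratios use mean antilogs.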
# B16 [4] = assay: Cytotoxic activity against solid tumor, B16 (murine melanoma) Concentration of agent required to reduce cell viability by 50%; format: functional, cell-based; details: Mus musculus; in short: as §1
# HL-60 [5] = assay: Cytotoxic activity against Human promyelocytic Leukemia HL-60 Concentration of agent required to reduce cell viability by 50%; format: functional, cell-based; in short: as §1
# [6] = test system: Lewis lung carcinoma cell line; assay: Cytotoxic activity against solid tumor LLC(Lewis lung carcinoma), concentration of agent required to reduce cell viability by 90%; format: functional; details: Mus musculus; in short: as §1
# [7] = Ratio of antilog(mean log IC90 in bone marrow sample) and antolog(mean log IC90) in HL-60); format: functional; in short: as §2
# P388 [8] = assay: Cytotoxic activity against Murine Lymphocytic Leukemia P388 Concentration of agent required to reduce cell viability by 50%; format: functional, cell-based; details: Mus musculus; in short: as §1
# [9] = test system: Lewis lung carcinoma cell line; assay: Cytotoxic activity against solid tumor LLC(Lewis lung carcinoma), concentration of agent required to reduce cell viability by 50%; format: functional, cell-based; details: Mus musculus; in short: as §1
# LoVo [10] = assay: Cytotoxic activity against solid tumor, LoVo, (human colon adenocarcinoma) Concentration of agent required to reduce cell viability by 50%; format: functional, cell-based; in short: as §1
# [11] = Ratio of antilog(mean log IC50 in bone marrow sample) and antolog(mean log IC90) in HL-60); format: functional; in short: as §2
# Homo sapiens [12] = organism: Homo sapiens; assay: Relative cytotoxicity against Human bone marrow samples; Value is in range, activity expressed as IC50; format: functional; in short: as §2
# P388 [13] = assay: In vivo antitumor activity against Murine P388 Leukemia at 20 mg/kg dose;(Median survival time of treated mice)/(median survival time of controls) x100; format: functional, Mus musculus
# In short: (§3)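 Female BD2F1 mice (8 weeks, 20-22 g), eight per group, given 10^5 P388 cells ip on day 0. From 24 h later, drug was given ip once daily for 9 days as a micronized suspension in 0.5% carboxymethylcellulose. Deaths were recorded daily over a 33-day study. %T/C = median survival time of treated / median survival time of controls × 100; >125 taken as significant.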
# P388 [14] = assay: In vivo antitumor activity against Murine P388 Leukemia at 6.67 mg/kg dose;(Median survival time of treated mice)/(median survival time of controls) x100; format: functional, Mus musculus; in short: as §3
# Homo sapiens [15] = organism: Homo sapiens; assay: Relative cytotoxicity against Human bone marrow samples; Value is in range, activity expressed as IC90; format: functional; in short: as §2
# B16 [16] = assay: Cytotoxic activity against solid tumor, B16 (murine melanoma) Concentration of agent required to reduce cell viability by 90%; format: functional; details: Mus musculus; in short: as §1
# CHO [17] = assay: Cytotoxic activity against solid tumor, CHO (Chinese hamster ovaric carcinoma) Concentration of agent required to reduce cell viability by 50%; format: functional, cell-based; details: Cricetulus griseus; in short: as §1
# LoVo [18] = assay: Cytotoxic activity against solid tumor, LoVo, (human colon adenocarcinoma) Concentration of agent required to reduce cell viability by 90%; format: functional; in short: as §1
# P388 [19] = assay: In vivo antitumor activity against Murine P388 Leukemia at 60 mg/kg dose;(Median survival time of treated mice)/(median survival time of controls) x100; format: functional, Mus musculus; in short: as §3
# HL-60 [20] = assay: Relative cytotoxicity against Human promyelocytic Leukemia(HL-60) cells; Value is in range, activity expressed as IC90; format: functional; in short: as §2
# HL-60 [21] = assay: Relative cytotoxicity against Human promyelocytic Leukemia(HL-60) cells; Value is in range, activity expressed as IC50; format: functional, cell-based; in short: as §2
# HL-60 [22] = assay: Cytotoxic activity against Human promyelocytic Leukemia HL-60 Concentration of agent required to reduce cell viability by 90%; format: functional; in short: as §1
# P388 [23] = assay: Cytotoxic activity against murine lymphocytic leukemia P388 concentration of agent required to reduce cell viability by 50%; format: functional, cell-based; details: Mus musculus; in short: as §1
# HL-60 [24] = assay: Cytotoxic activity against human promyelocytic leukemia HL-60 concentration of agent required to reduce cell viability by 90%; format: functional; in short: as §1
# P388 [25] = assay: Cytotoxic activity against murine lymphocytic leukemia P388 concentration of agent required to reduce cell viability by 90%; format: functional; details: Mus musculus; in short: as §1
# HL-60 [26] = assay: Cytotoxic activity against human promyelocytic leukemia HL-60 concentration of agent required to reduce cell viability by 50%; format: functional, cell-based; in short: as §1
Structure (SMILES),IC90 (P388 [1]) [µM],IC90 (CHO [2]) [µM],IC50 (B16 [4]) [µM],IC50 (HL-60 [5]) [µM],IC90 [6] [µM],IC50 (P388 [8]) [µM],IC50 [9] [µM],IC50 (LoVo [10]) [µM],IC90 (B16 [16]) [µM],IC50 (CHO [17]) [µM],IC90 (LoVo [18]) [µM],IC90 (HL-60 [22]) [µM],also measured
CCn1c2cc(N3CCN(C)CC3)c(N)cc2c(=O)c2c(O)cc(O)cc21,13,19,9.9,23,17,4.6,11,17,19,5.8,47,34,Ratio [3]: 0.1; Ratio [7]: 0.5; Ratio [11]: 0.1; IC50 (Homo sapiens [12]): 3.27 µM; T/C (P388 [13]): 116%; T/C (P388 [14]): 115%; IC90 (Homo sapiens [15]): 20.3 µM; T/C (P388 [19]): 132%; IC90 (HL-60 [20]): 42.6 µM; IC50 (HL-60 [21]): 27.7 µM
CCN(CC)CCn1c2cc(OC)c(N)cc2c(=O)c2c(O)cc(O)cc21,5.9,20,3.4,8.2,32,2.8,10,11,11,5.6,36,27,
CCN(CC)CCn1c2cc(N3CCN(C)CC3)c(N)cc2c(=O)c2c(O)cc(O)cc21,13,16,16,11,35,7.2,24,17,23,7.1,21,19,
CCn1c2cc(N3CCC(O)CC3)c(N)cc2c(=O)c2c(O)cc(O)cc21,9.4,38,26,5.4,,3.4,,,> 50,9.9,,9.2,Ratio [3]: 0.4; Ratio [7]: 1.5; Ratio [11]: 0.2; IC50 (Homo sapiens [12]): 1.8 µM; IC90 (Homo sapiens [15]): 15.9 µM; IC90 (HL-60 [20]): 11.7 µM; IC50 (HL-60 [21]): 6.64 µM
CCN(CC)CCn1c2cc(NC)c(N)cc2c(=O)c2c(O)cc(O)cc21,7,36,3.8,9.7,64,3.9,23,26,24,8.2,44,27,
CCN(CC)CCn1c2cc(Cl)c(N)cc2c(=O)c2c(OC)cc(OC)cc21,,,,,,,,,,,,,IC50 (P388 [23]): 4.3 µM; IC90 (HL-60 [24]): 29 µM; IC90 (P388 [25]): 14 µM; IC50 (HL-60 [26]): 8.6 µM
CCn1c2cc(Cl)c(N)cc2c(=O)c2c(OC)cc(OC)cc21,,,,,,,,,,,,,IC50 (P388 [23]): 14 µM; IC90 (HL-60 [24]): 62 µM; IC90 (P388 [25]): 33 µM; IC50 (HL-60 [26]): 16 µM
CCN(CC)CCn1c2cc(N3CCCC3)c(N)cc2c(=O)c2c(O)cc(O)cc21,21,,,96,,9.7,,,,,,> 100,
CCN(CC)CCNc1cc2c(cc1N)c(=O)c1c(O)cc(O)cc1n2CC,11,17,10,19,46,4.3,25,19,38,8.1,30,46,
CCn1c2cc(N3CCCC3)c(N)cc2c(=O)c2c(O)cc(O)cc21,> 100,,,,,> 100,,,,,,,
CCN(CC)c1cc2c(cc1N)c(=O)c1c(O)cc(O)cc1n2CC,50,,,24,,24,,,,,,58,
CCN(CC)CCn1c2cc(N3CCSCC3)c(N)cc2c(=O)c2c(O)cc(O)cc21,19,,,,,8.8,,,,,,,
